From ChEMBL document CHEMBL1765020, “Synthesis and structure-affinity relationships of novel dibenzylideneacetone derivatives as probes for β-amyloid plaques” (J Med Chem, 2011) come the findings set out here.

Experiment [1] can be described thus: Displacement of [125I]IMPY from amyloid beta (1 to 42) aggregate after 2 hrs by gamma counting. An outline of the steps: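 Competition binding in 1 mL PBS (0.2 M, pH 7.4). Aggregated Aβ1-42 fibrils (60 nM final) with [125I]IMPY and inhibitor at 10^-5 to 10^-10 M, added in ethanol. Nonspecific binding was defined with 1 μM IMPY. Incubated 2 h at 37 °C with shaking, then vacuum-filtered through glass fibre filters and the bound fraction gamma-counted. IC50 was converted to Ki by Cheng-Prusoff; triplicate, mean ± SD.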
A general note: In a radioligand displacement assay an active substance lowers the binding of a labelled ligand.

Experiment [2] has as its target Amyloid-beta precursor protein (Homo sapiens) (UniProt P05067). Nature of the experiment: Binding affinity to amyloid beta (1 to 42) aggregate in cortex of Alzheimer disease patient brain by autoradiography. The note with it: tested as the 125I-labelled form. An outline of the steps: (§1)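 Human postmortem temporal-lobe paraffin sections were used: AD patient and normal control (person). They were deparaffinized (xylene, graded ethanol), held 30 min in PBS 0.2 M pH 7.4, incubated 1 h at room temperature with radiotracer (5 μCi/100 μL), washed 3 min in 40% ethanol, rinsed, dried and exposed to an imaging plate overnight.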

For experiment [3] the target is unchanged. Nature of the experiment: Binding affinity to amyloid beta (1 to 42) aggregate in white matter of Alzheimer disease patient brain by autoradiography. Type of experiment: tissue-based. Conditions: tested as the 125I-labelled form. An outline of the steps: as §1
Experiment [4] has the same target. Nature of the experiment: Binding affinity to amyloid beta (1 to 42) aggregate in cortex of Alzheimer disease patient brain by immunohistochemical staining using amyloid beta antibody BC05. The note with it: tested as the 125I-labelled form. An outline of the steps:
(§2)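 Plaque presence and location in the AD patient temporal-lobe sections were confirmed by immunohistochemistry with monoclonal anti-Aβ1-42 antibody BC05.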

For experiment [5] the target is unchanged. Kind of experiment: Binding affinity to amyloid beta (1 to 42) aggregate in white matter of Alzheimer disease patient brain by immunohistochemical staining using amyloid beta antibody BC05. Conditions: tested as the 125I-labelled form. It is filed as tissue-based. An outline of the steps: as §2

Active and inactive are the calls of the source. No cut-off for these calls is given here.

Chain of Amyloid-beta precursor protein (Homo sapiens) (P05067 whole entry): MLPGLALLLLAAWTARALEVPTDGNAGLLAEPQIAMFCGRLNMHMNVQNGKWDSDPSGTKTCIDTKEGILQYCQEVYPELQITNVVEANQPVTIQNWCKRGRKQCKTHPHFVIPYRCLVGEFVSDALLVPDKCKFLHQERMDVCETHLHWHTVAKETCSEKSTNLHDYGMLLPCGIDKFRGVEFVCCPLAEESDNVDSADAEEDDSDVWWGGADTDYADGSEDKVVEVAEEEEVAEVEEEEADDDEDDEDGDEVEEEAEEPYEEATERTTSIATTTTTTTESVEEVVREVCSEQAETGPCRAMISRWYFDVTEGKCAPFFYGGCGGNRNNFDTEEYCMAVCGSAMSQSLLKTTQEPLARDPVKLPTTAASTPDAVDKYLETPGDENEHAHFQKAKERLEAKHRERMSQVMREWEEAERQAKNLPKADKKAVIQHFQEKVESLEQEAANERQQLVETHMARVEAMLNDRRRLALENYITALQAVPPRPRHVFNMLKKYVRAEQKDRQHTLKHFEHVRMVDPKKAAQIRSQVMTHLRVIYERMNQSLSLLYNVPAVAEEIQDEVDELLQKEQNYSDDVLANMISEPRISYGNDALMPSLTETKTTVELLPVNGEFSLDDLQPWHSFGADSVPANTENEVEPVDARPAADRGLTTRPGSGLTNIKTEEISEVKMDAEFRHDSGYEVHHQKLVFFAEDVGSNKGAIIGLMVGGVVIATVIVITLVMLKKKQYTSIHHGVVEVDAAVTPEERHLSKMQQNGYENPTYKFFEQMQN

`CNc1ccc(/C=C/C(=O)/C=C/c2ccc(I)cc2)cc1` yielded a Ki in experiment [1] of 2.8 nM. Also, the result in experiment [2], in experiment [3], in experiment [4] and in experiment [5] was Active.

In general, Ki refers to the dissociation constant of the complex between target and ligand, obtained from inhibition or displacement.
